Source: ChEMBL document CHEMBL4382218, “Design, synthesis and antifungal evaluation of borrelidin derivatives” (Bioorg Med Chem, 2018)
Activity calls are given as the source filed them.

Tests used:
Assay type in all cases: functional, organism-based
Candida albicans = experiment: Antifungal activity against Candida albicans ATCC MYA-2876 at 100 ug/ml after 48 hrs by micro broth dilution method
Summary of the method: (§1)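 Broth microdilution in RPMI-1640 (NaHCO3, MOPS, pH 7.0). Compounds are dissolved in DMSO and serially diluted 2-fold to eight concentrations, with stocks of […]. Fungal inocula are 2 × 10³ cfu/mL. Plates are incubated 48 h at 28 °C. The MIC is the lowest concentration with no turbidity, and the highest concentration tested is 100 μg/mL.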

Candida parapsilosis = experiment: Antifungal activity against Candida parapsilosis ATCC 22019 at 100 ug/ml after 48 hrs by micro broth dilution method; summary of the method: as §1
Aspergillus fumigatus = experiment: Antifungal activity against Aspergillus fumigatus CCTCC AF 93048 at 100 ug/ml after 48 hrs by micro broth dilution method; summary of the method: as §1

Measured: Activity

Cc1ccc(CN2CCN(CCOC(=O)[C@@H]3CCC[C@H]3[C@@H]3C/C=C/C=C(/C#N)[C@H](O)[C@@H](C)C[C@H](C)C[C@H](C)C[C@H](C)[C@@H](O)CC(=O)O3)CC2)cc1
inactive: Candida albicans | Candida parapsilosis | Aspergillus fumigatus

C[C@@H]1C[C@H](C)C[C@H](C)[C@@H](O)CC(=O)O[C@H]([C@@H]2CCC[C@H]2C(=O)N2CCN(Cc3ccccc3)CC2)C/C=C/C=C(/C#N)[C@H](O)[C@@H](C)C1
inactive: Candida albicans | Candida parapsilosis | Aspergillus fumigatus

C[C@@H]1C[C@H](C)C[C@H](C)[C@@H](O)CC(=O)O[C@H]([C@@H]2CCC[C@H]2C(=O)OCCN2CCN(C(=O)c3ccccc3)CC2)C/C=C/C=C(/C#N)[C@H](O)[C@@H](C)C1
inactive: Candida albicans | Candida parapsilosis | Aspergillus fumigatus

CC(=O)N1CCN(CCOC(=O)[C@@H]2CCC[C@H]2[C@@H]2C/C=C/C=C(/C#N)[C@H](O)[C@@H](C)C[C@H](C)C[C@H](C)C[C@H](C)[C@@H](O)CC(=O)O2)CC1
inactive: Candida albicans | Candida parapsilosis | Aspergillus fumigatus

COc1ccc2[nH]cc(CCNC(=O)[C@@H]3CCC[C@H]3[C@@H]3C/C=C/C=C(/C#N)[C@H](O)[C@@H](C)C[C@H](C)C[C@H](C)C[C@H](C)[C@@H](O)CC(=O)O3)c2c1
inactive: Candida albicans | Candida parapsilosis | Aspergillus fumigatus

COC(=O)[C@@H](Cc1cnc[nH]1)NC(=O)[C@@H]1CCC[C@H]1[C@@H]1C/C=C/C=C(/C#N)[C@H](O)[C@@H](C)C[C@H](C)C[C@H](C)C[C@H](C)[C@@H](O)CC(=O)O1
inactive: Candida albicans | Candida parapsilosis | Aspergillus fumigatus

C[C@@H]1C[C@H](C)C[C@H](C)[C@@H](O)CC(=O)O[C@H]([C@@H]2CCC[C@H]2C(=O)N2CCN(CCO)CC2)C/C=C/C=C(/C#N)[C@H](O)[C@@H](C)C1
inactive: Candida albicans | Candida parapsilosis | Aspergillus fumigatus

C[C@@H]1C[C@H](C)C[C@H](C)[C@@H](O)CC(=O)O[C@H]([C@@H]2CCC[C@H]2C(=O)OCCN2CCNCC2)C/C=C/C=C(/C#N)[C@H](O)[C@@H](C)C1
inactive: Candida albicans | Candida parapsilosis | Aspergillus fumigatus

C[C@@H]1C[C@H](C)C[C@H](C)[C@@H](O)CC(=O)O[C@H]([C@@H]2CCC[C@H]2C(=O)N2CCNCC2)C/C=C/C=C(/C#N)[C@H](O)[C@@H](C)C1
inactive: Candida albicans | Candida parapsilosis | Aspergillus fumigatus

COC(=O)[C@@H](CCSC)NC(=O)[C@@H]1CCC[C@H]1[C@@H]1C/C=C/C=C(/C#N)[C@H](O)[C@@H](C)C[C@H](C)C[C@H](C)C[C@H](C)[C@@H](O)CC(=O)O1
inactive: Candida albicans | Candida parapsilosis | Aspergillus fumigatus

C[C@@H]1C[C@H](C)C[C@H](C)[C@@H](O)CC(=O)O[C@H]([C@@H]2CCC[C@H]2C(=O)OCCN2CCN(Cc3ccc([N+](=O)[O-])cc3)CC2)C/C=C/C=C(/C#N)[C@H](O)[C@@H](C)C1
inactive: Candida albicans | Candida parapsilosis | Aspergillus fumigatus

COc1ccc(CCNC(=O)[C@@H]2CCC[C@H]2[C@@H]2C/C=C/C=C(/C#N)[C@H](O)[C@@H](C)C[C@H](C)C[C@H](C)C[C@H](C)[C@@H](O)CC(=O)O2)cc1
inactive: Candida albicans | Candida parapsilosis | Aspergillus fumigatus
